Measurements as given in ChEMBL document CHEMBL1126267, “A novel synthesis and potent antiinflammatory activity of 4-hydroxy-2(1H)-oxo-1-phenyl-1,8-naphthyridine-3-carboxamides” (1992).

Columns and labels:
Assay type in all cases: functional
Conditions in all cases: route oral
Rattus norvegicus [1] = test: Inhibition of Zymosan-induced rat's paw edema(ZPE) after peroral administration of 100 mg/kg dose.
How it was run: (§1)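 Male Wistar rats (about 150 g) were dosed orally with compound suspended in 5% arabic gum, 1 h before a subplantar hind-paw injection of 0.1 mL saline. The irritant was 1% zymosan for 33 or 1% λ-carrageenin for 34. Paw volume was measured by plethysmograph before dosing and at 4 h (zymosan) or 3 h (carrageenin). Swelling is relative to initial volume, as mean ± SEM. % inhibition is versus the control group's mean swelling.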

Rattus norvegicus [2] = test: Antiinflammatory activity on Carrageenan rat's paw edema(CPE) after peroral administration of 100 mg/kg dose with control swelling of 73.7%
Rattus norvegicus [3] = test: Antiinflammatory activity on Zymosan-induced rat's paw edema(ZPE) after peroral administration of 100 mg/kg dose with control swelling of 72.9%
How it was run: (§2)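 Male Wistar rats weighing about 150 g were dosed orally with compound suspended in 5% arabic gum. 1 h later, 1% zymosan in 0.1 mL saline was injected subplantarly into the hind paw. Paw volume was measured by plethysmograph before dosing and 4 h after zymosan, with edema as the volume difference. Inhibition % was derived from mean swelling versus the control group.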

Rattus norvegicus [4] = test: Inhibition of carrageenan-induced rat's paw edema (CPE) after peroral administration of 100 mg/kg dose.; how it was run: as §1
Rattus norvegicus [5] = test: Compound was tested for the inhibition of rat reversed passive Arthus pleurisy after peroral administration of 100 mg/kg dose at 0.63 mL of exudate volume with 0.84 mL of control (injected intrapleurally)
How it was run: (§3)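 Male Wistar rats (about 250 g) were given compound orally before the antiserum. Under ether anesthesia, 0.2 mL rabbit anti-egg albumin antiserum was injected intrapleurally. After 30 min, egg albumin (15 mg/100 g body weight in 0.1 mL saline) was given iv. Rats were killed 4.5 h later and the thoracic cavity was rinsed with 5 mL saline. Exudate volume and infiltrated cell number were measured, with inhibition % versus controls as mean ± SEM.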

Rattus norvegicus [6] = test: Compound was tested for the inhibition of rat reversed passive Arthus pleurisy after peroral administration of 100 mg/kg dose at 4.63*10e6 no of cells with 5.72*10e6 cells of control
How it was run: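 Male Wistar rats (about 250 g) under ether received 0.2 mL rabbit anti-egg-albumin antiserum intrapleurally. Thirty min later they got 15 mg EA/100 g body weight in 0.1 mL saline iv. Compounds were given orally beforehand. Rats were killed 4.5 h after induction and the thoracic cavity rinsed with 5 mL saline. Exudate volume and infiltrated cell count were read as mean ± SE. % inhibition is versus control.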

Rattus norvegicus [7] = test: Antiinflammatory activity on Carrageenan rat's paw edema(CPE) after peroral administration of 100 mg/kg dose with control swelling of 68.1%
Rattus norvegicus [8] = test: Antiinflammatory activity on Zymosan-induced rat's paw edema(ZPE) after peroral administration of 100 mg/kg dose with control swelling of 62.8%; how it was run: as §2
Rattus norvegicus [9] = test: Compound was tested for the inhibition of rat reversed passive Arthus pleurisy after peroral administration of 100 mg/kg dose at 0.33 mL of exudate volume with 0.46 mL of control (injected intrapleurally); how it was run: as §3
Rattus norvegicus [10] = test: Compound was tested for the inhibition of rat reversed passive Arthus pleurisy after peroral administration of 100 mg/kg dose at 1.69*10e6 no of cells with 2.17*10e6 cells of control; how it was run: as §3
Rattus norvegicus [11] = test: Antiinflammatory activity on Carrageenan rat's paw edema(CPE) after peroral administration of 100 mg/kg dose with control swelling of 81.0%
Rattus norvegicus [12] = test: Antiinflammatory activity on Zymosan-induced rat's paw edema(ZPE) after peroral administration of 100 mg/kg dose with control swelling of 52.2%; how it was run: as §2

Nc1ccc(NC(=O)c2c(O)c3cccnc3n(-c3ccccc3)c2=O)cc1
inhibition in vivo at 100 mg/kg (Rattus norvegicus [1]): -5.5% | Swelling (Rattus norvegicus [2]): 79% | Swelling (Rattus norvegicus [3]): 76.9% | inhibition in vivo at 100 mg/kg (Rattus norvegicus [4]): 0%

COc1cccc(NC(=O)c2c(O)c3cccnc3n(-c3ccccc3)c2=O)c1
inhibition in vivo at 100 mg/kg (Rattus norvegicus [5]): 26.9% | inhibition in vivo at 100 mg/kg (Rattus norvegicus [1]): 5.7% | inhibition in vivo at 100 mg/kg (Rattus norvegicus [6]): 22.1% | Swelling (Rattus norvegicus [7]): 54% | Swelling (Rattus norvegicus [8]): 59.2% | inhibition in vivo at 100 mg/kg (Rattus norvegicus [4]): 20.7%

O=C(NC1CCN(Cc2ccccc2)CC1)c1c(O)c2cccnc2n(-c2ccccc2)c1=O
inhibition in vivo at 100 mg/kg (Rattus norvegicus [9]): 32.4% | inhibition in vivo at 100 mg/kg (Rattus norvegicus [1]): 1.7% | inhibition in vivo at 100 mg/kg (Rattus norvegicus [10]): 22.1% | Swelling (Rattus norvegicus [11]): 80.8% | Swelling (Rattus norvegicus [12]): 51.3% | inhibition in vivo at 100 mg/kg (Rattus norvegicus [4]): 1.2%
